The record followed here is ChEMBL document CHEMBL4304743, “Discovery of ( E)- N1-(3-Fluorophenyl)- N3-(3-(2-(pyridin-2-yl)vinyl)-1 H-indazol-6-yl)malonamide (CHMFL-KIT-033) as a Novel c-KIT T670I Mutant Selective Kinase Inhibitor for Gastrointestinal Stromal Tumors (GISTs)” (J Med Chem, 2019).

pEC50, pIC50: −log10 of the molar value. The source made the active and inactive calls. Where only a bound is given, the exact number is not on record here.

Series [1] in a line: Antitumor activity against human GIST5R cells xenografted in nude mouse assessed as tumor weight at 100 mg/kg, po administered […] via gavage for 28 days (reference value: 0.59g). The format is functional. The method in brief: (§1)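 Female nu/nu mice (5 weeks old) given subcutaneous right-flank GIST-5R cells in Matrigel. Dosing began at tumors of 200-400 mm3; randomized, 4 mice per group. Daily oral dosing (QD) at 25, 50 or 100 mg/kg in 0.5% methylcellulose/0.4% Tween80, or vehicle alone, for 28 days. Body weight and tumor volume, (W²×L)/2, measured daily; mean±SEM.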
Background: A xenograft is tissue or cells of one species grown in another, often human tumour cells in immunodeficient mice.

Series [2] is described as follows: AUC (0 to infinity) in mouse at 1 mg/kg, iv measured after 2 to 720 mins by LC-tandem mass spectrometry analysis. In kind it is ADME, organism-based. Also on record: dose 1 mg/kg, time infinity, route intravenous. As to conditions: in vivo. A digest of the protocol:
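Mice dosed 1 mg/kg i.v. or 10 mg/kg p.o.; plasma drug levels by LC-MS/MS, parameters by noncompartmental analysis; values not from triplicate testing.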

The subject of series [3] is GISTT1. Description: Induction of cell cycle arrest in human GISTT1 cells harboring c-KIT 560 to 578 deletion mutant after 24 hrs. In kind it is functional, cell-based.
The nature of series [4]: Half-life in Sprague-Dawley rat at 1 mg/kg, iv measured after 2 to 720 mins by LC-tandem mass spectrometry analysis. The format is ADME, organism-based. The following applies: in vivo. The method in brief:
(§2)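 Male Sprague-Dawley rats (190-210 g), fasted 12 h, randomized into two groups: 1 mg/kg i.v. or 10 mg/kg p.o., both formulated in 10% DMSO/90% of 5% glucose water. Blood sampled at 2-720 min (i.v.) or 5-720 min (p.o.). Plasma protein-precipitated with methanol, caffeine internal standard, LC-MS/MS. Noncompartmental analysis; triplicate, ±SD.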

A short description of series [5]: Tmax in mouse at 1 mg/kg, iv measured after 2 to 720 mins by LC-tandem mass spectrometry analysis. The format is ADME, organism-based. The following applies: in vivo.
Series [6] in a line: Antitumor activity against human GIST5R cells xenografted in nude mouse assessed as tumor weight at 25 mg/kg, po administered […] via gavage for 28 days (reference value: 0.59g). The format is functional. A digest of the protocol:
as §1

Series [7] concerns the target T1, Mast/stem cell growth factor receptor Kit (Homo sapiens, UniProt P10721). Description: Inhibition of wild type c-KIT phosphorylation at Y703 residue in human COLO320DM cells after 2 hrs by Western blot analysis. The format is cell-based. On the technique in general: In western blotting, separated proteins are transferred to a membrane and probed.
The test system of series [8] is Mast/stem cell growth factor receptor Kit (Homo sapiens), P10721 [UNDEFINED MUTATION]. The series is described as follows: Inhibition of c-KIT 560 to 578 deletion mutant in human GISTT1 cells assessed as reduction in AKT phosphorylation at S473 residue at 0.1 uM to 3 uM after 1 hr by Western blot analysis. The format is cell-based. A digest of the protocol: (§3)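 Serial compound dilutions applied for 1 h to GIST-T1, GIST-T1-T670I (CRISPR/Cas9 T670I knock-in, clone confirmed by Sanger sequencing) or GIST-5R cells in DMEM with 10% FBS. Cells then lysed and phospho-proteins detected by standard Western blotting.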

A short description of series [9]: Drug level in plasma of nude mouse xenograted with human GIST5R cells at 100 mg/kg, po administered as single dose and measured at 4 hrs. In kind it is ADME, organism-based. The following applies: in vivo. The method in brief:
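GIST-5R xenograft nu/nu mice given a single 100 mg/kg oral dose; plasma drug concentration followed over a time course alongside tumor p-c-KIT, p-ERK and p-AKT.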

In series [10] the test system is GISTT1. The series is described as follows: Induction of cell cycle arrest in human GISTT1 cells harboring 560 to 578 deletion/T670I double mutant after 24 hrs. In kind it is functional, cell-based.
The target in series [11] is T2, Casein kinase I isoform alpha (Homo sapiens, UniProt P48729). Description: Inhibition of wild-type human partial length CSNK1A1 (M1 to L301 residues) expressed in mammalian expression system after 1 hr by Z-LYTE assay.
Target sequence in this assay (P48729 whole entry, the tested form may be a part, canonical isoform): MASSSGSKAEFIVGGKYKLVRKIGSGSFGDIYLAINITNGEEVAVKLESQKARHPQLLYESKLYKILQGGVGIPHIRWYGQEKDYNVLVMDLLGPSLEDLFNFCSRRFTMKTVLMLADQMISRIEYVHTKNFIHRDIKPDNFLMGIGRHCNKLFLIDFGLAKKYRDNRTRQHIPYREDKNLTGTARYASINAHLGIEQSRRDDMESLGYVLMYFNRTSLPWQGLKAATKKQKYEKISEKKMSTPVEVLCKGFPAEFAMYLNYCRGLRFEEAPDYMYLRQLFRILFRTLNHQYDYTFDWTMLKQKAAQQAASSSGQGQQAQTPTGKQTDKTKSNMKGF
The target of series [12] is Serine/threonine-protein kinase Nek1 (Homo sapiens) (UniProt Q96PY6). Description: Binding affinity to wild-type human partial length NEK1 (M1 to K278 residues) expressed in bacterial expression system assessed as enzyme remaining activity at 1 uM by Kinomescan assay relative to control. The method in brief: (§4)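 KINOMEscan competition binding panel of 468 kinases and mutants, compound at 1 μM; binding reported as percent of control.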

Series [13] has as its target Mast/stem cell growth factor receptor Kit (Homo sapiens, UniProt P10721, T670I). Description: Inhibition of TEL fused wild type c-KIT T670I mutant (unknown origin) transfected in mouse BaF3 cells assessed as reduction in phosphorylation at Y823 residue after 2 hrs by Western blot analysis. In kind it is cell-based.
A short description of series [14]: Oral bioavailability in Sprague-Dawley rat at 10 mg/kg measured after 5 to 720 mins by LC-tandem mass spectrometry analysis. The format is ADME, organism-based. The following applies: in vivo. The method in brief: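 Male Sprague–Dawley rats (190-210 g), fasted 12 h, given 1 mg/kg i.v. or 10 mg/kg p.o. in DMSO/5% glucose water (1:9). Blood sampled at 2–720 min (i.v.) or 5–720 min (p.o.). Plasma proteins precipitated with methanol using caffeine internal standard, then LC-MS/MS. Noncompartmental analysis; F = AUC0-∞ ratio corrected for dose; triplicate ±SD.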

The target of series [15] is T1, Mast/stem cell growth factor receptor Kit. The series is described as follows: Inhibition of TEL fused wild type c-KIT (unknown origin) transfected in mouse BaF3 cells assessed as reduction in phosphorylation at Y703 residue after 2 hrs by Western blot analysis. In kind it is cell-based.
Series [16] concerns Mast/stem cell growth factor receptor Kit (Homo sapiens), P10721 [UNDEFINED MUTATION]. The series is described as follows: Inhibition of c-KIT 560 to 578 deletion/T670I double mutant in human GISTT1 cells assessed as reduction in AKT phosphorylation at S473 residue at 0.1 uM to 3 uM after 1 hr by Western blot analysis. The format is cell-based. The method in brief: as §3
Series [17] can be described thus: Half-life in Sprague-Dawley rat at 10 mg/kg, po measured after 5 to 720 mins by LC-tandem mass spectrometry analysis. In kind it is ADME, organism-based. The following applies: in vivo. A digest of the protocol: as §2
Series [18] deals with Platelet-derived growth factor receptor alpha (Homo sapiens, UniProt P16234). Description: Binding affinity to wild-type human partial length PDGFRA (V575 to D1002 residues) expressed in mammalian expression system assessed as enzyme remaining activity at 1 uM by Kinomescan assay relative to control.
The target in series [19] is T2, Casein kinase I isoform alpha. The series is described as follows: Binding affinity to wild-type human partial length CSNK1A1 (M1 to L301 residues) expressed in mammalian expression system assessed as enzyme remaining activity at 1 uM by Kinomescan assay relative to control. A digest of the protocol:
as §4
Target sequence in this assay (P48729 2-337 limits assumed): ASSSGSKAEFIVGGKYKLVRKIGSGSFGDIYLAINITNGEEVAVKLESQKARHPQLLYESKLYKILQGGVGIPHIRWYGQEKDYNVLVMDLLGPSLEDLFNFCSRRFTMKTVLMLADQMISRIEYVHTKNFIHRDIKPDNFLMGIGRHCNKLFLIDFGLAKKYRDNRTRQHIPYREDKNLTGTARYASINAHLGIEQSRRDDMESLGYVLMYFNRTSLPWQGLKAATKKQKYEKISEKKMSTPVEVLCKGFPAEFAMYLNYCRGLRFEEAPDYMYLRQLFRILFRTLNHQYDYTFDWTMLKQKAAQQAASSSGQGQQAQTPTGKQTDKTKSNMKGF

Series [20] deals with Mus musculus. The series is described as follows: Inhibition of c-KIT phosphorylation at Y823 residue in tumor of human GIST5R cells xenografted in nude mouse at 100 mg/kg, po administered as single dose and measured at 2 hrs. In kind it is functional, organism-based. A digest of the protocol:
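Female nu/nu mice bearing subcutaneous GIST-5R xenografts (cells in Matrigel, right flank) given one oral gavage dose of 100 mg/kg in HKI suspension (0.5% methocellulose/0.4% Tween80 in ddH2O). Tumors collected over a 2 h time course; p-c-KIT, p-ERK and p-AKT assessed by Western blot; plasma drug levels monitored in parallel.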

Series [21] concerns Mus musculus. Description: Inhibition of c-KIT phosphorylation at Y703 residue in tumor of human GIST5R cells xenografted in nude mouse at 100 mg/kg, po administered as single dose and measured after 2 hrs. In kind it is functional, organism-based. A digest of the protocol: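 Female nu/nu mice bearing subcutaneous GIST-5R tumors (cells in Matrigel, right flank) given one oral dose of 100 mg/kg in 0.5% methylcellulose/0.4% Tween80. Tumors collected over a 2 h time course. p-c-KIT, p-ERK and p-AKT measured alongside plasma drug levels.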

Sequence of Mast/stem cell growth factor receptor Kit (Homo sapiens), P10721 [UNDEFINED MUTATION] (P10721 whole entry, looked up, stated change not applied): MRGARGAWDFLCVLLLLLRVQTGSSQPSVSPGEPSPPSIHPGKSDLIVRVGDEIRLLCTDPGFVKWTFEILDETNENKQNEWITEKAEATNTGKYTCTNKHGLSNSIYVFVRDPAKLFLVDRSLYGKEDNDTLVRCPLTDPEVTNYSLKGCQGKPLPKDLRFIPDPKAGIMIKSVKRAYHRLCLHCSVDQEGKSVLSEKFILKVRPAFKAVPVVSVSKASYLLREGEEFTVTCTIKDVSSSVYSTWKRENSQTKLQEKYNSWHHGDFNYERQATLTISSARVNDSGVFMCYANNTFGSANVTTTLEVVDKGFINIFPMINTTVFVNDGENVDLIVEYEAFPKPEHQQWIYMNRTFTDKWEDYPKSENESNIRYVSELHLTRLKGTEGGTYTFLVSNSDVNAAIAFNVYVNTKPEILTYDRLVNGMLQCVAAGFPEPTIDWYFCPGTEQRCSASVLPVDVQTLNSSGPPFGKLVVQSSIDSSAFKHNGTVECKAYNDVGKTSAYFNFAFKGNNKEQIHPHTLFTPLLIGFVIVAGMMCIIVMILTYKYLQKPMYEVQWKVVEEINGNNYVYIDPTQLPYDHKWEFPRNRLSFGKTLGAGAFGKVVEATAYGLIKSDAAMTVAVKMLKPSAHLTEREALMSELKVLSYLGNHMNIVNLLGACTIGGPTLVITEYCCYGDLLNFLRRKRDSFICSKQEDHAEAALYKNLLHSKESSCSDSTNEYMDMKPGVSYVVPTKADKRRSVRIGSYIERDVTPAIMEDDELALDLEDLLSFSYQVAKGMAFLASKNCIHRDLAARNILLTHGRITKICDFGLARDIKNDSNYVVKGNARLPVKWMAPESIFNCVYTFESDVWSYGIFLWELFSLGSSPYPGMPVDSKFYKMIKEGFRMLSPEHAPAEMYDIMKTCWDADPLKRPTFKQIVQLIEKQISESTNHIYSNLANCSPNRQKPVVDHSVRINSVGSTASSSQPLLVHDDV
T1 sequence (P10721 whole entry): as the sequence (P10721 whole entry, looked up, stated change not applied) above
Sequence of Mast/stem cell growth factor receptor Kit (Homo sapiens, UniProt P10721, T670I) (P10721 26-976 T670I limits assumed): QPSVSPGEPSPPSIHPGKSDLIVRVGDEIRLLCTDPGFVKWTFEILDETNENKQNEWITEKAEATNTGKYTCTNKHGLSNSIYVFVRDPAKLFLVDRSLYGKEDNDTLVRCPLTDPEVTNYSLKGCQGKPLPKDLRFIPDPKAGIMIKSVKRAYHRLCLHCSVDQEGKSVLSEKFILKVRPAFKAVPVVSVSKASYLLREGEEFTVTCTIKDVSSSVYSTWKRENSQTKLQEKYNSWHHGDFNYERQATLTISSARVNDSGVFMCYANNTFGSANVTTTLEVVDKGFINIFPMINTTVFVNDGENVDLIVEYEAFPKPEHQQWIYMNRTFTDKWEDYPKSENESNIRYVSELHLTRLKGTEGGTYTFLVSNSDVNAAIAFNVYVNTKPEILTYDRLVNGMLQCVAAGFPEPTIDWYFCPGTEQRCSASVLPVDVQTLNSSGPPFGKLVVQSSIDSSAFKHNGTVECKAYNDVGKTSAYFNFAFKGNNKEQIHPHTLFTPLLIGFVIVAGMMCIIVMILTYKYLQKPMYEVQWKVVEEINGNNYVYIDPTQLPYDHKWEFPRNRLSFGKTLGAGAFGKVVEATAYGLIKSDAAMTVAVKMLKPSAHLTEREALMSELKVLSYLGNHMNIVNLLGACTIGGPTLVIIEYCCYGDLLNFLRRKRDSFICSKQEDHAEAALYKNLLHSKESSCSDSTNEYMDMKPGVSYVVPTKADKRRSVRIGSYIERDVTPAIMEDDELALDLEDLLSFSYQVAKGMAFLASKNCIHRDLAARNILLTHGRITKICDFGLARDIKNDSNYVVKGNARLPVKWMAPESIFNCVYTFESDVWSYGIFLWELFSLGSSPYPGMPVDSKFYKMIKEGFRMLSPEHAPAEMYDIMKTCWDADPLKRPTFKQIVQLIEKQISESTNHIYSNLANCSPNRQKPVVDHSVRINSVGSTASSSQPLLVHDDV
Sequence of Serine/threonine-protein kinase Nek1 (Homo sapiens) (Q96PY6 whole entry, the tested form may be a part): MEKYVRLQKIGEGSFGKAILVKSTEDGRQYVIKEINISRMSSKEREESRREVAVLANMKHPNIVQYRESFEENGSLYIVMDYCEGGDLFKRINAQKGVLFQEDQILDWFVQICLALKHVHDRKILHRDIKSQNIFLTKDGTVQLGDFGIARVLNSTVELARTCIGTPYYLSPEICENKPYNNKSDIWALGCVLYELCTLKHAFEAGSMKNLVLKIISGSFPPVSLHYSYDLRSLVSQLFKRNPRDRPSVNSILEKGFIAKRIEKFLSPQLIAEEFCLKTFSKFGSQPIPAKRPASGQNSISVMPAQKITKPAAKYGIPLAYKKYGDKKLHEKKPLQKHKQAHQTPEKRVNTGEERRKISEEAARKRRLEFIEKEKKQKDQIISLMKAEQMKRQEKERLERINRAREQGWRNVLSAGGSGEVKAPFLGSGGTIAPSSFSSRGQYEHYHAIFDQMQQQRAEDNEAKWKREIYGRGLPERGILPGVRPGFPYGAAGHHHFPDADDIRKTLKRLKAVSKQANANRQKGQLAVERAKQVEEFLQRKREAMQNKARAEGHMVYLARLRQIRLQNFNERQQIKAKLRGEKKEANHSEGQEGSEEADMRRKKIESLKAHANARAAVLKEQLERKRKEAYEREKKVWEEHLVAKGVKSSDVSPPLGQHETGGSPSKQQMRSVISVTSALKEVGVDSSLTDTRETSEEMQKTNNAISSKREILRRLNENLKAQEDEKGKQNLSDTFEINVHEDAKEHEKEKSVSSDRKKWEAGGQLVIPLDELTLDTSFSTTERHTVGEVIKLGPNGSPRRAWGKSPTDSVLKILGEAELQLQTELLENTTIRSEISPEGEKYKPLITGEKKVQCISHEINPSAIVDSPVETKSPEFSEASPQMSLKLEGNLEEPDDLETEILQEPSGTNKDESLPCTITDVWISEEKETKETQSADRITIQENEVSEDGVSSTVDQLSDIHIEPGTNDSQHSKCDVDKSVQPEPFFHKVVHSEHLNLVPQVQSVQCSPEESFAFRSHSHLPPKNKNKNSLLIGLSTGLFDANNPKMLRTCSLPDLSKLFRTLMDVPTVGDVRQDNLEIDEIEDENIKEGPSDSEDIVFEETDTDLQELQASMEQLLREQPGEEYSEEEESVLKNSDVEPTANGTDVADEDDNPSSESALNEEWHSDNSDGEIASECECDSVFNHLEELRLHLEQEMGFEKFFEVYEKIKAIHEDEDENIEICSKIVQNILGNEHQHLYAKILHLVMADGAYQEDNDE
Sequence of Platelet-derived growth factor receptor alpha (P16234 whole entry, the tested form may be a part, canonical isoform): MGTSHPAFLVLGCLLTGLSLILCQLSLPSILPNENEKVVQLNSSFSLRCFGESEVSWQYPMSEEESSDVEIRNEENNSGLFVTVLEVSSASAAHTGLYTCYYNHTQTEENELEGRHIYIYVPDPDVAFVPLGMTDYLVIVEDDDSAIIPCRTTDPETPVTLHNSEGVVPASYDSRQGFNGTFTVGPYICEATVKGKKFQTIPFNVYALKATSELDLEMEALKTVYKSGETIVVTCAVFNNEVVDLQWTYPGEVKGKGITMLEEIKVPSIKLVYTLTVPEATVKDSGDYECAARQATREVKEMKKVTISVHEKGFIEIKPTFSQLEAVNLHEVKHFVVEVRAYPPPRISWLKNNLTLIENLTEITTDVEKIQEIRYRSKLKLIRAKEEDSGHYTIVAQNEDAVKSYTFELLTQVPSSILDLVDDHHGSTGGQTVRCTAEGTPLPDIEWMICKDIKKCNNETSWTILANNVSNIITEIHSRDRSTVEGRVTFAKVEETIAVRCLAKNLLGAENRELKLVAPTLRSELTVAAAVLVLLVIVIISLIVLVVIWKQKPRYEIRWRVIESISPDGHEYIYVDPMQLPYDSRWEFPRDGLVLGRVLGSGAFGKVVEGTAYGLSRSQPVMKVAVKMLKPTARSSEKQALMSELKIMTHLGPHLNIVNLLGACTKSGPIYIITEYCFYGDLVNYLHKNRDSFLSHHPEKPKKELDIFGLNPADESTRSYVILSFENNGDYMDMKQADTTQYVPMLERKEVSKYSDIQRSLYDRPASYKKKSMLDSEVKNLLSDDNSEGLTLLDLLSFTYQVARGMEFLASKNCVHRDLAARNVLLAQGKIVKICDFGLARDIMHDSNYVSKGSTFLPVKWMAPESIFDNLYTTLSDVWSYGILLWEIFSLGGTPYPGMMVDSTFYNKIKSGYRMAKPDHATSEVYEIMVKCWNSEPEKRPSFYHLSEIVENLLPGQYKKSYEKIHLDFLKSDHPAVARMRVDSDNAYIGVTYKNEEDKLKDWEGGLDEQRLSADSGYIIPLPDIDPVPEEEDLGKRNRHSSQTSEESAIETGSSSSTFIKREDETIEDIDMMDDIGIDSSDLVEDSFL

Broadly, the AUC(0-inf) is total exposure, with the tail of the curve extrapolated. The half-life is the time needed for the level to fall by half in the phase considered. A word on the Tmax: it is the time from dosing to the highest level. One may read the pEC50 as the EC50 on a negative log10 scale, so that one unit is a factor of ten. For orientation: pIC50 means the negative decadic logarithm of the IC50, by convention in mol/L. High values mean a small IC50, low ones a large IC50. As usually defined, the bioavailability is dose-corrected exposure relative to a reference, in per cent. Read a high bioavailability as much systemic uptake. Consider `O=C(CC(=O)Nc1ccc2c(/C=C/c3ccccn3)n[nH]c2c1)Nc1cccc(F)c1`, for which the Activity was 0.1 g in series [1]; “Dose-dependent effect” in the series with GISTT1 [3]; 0.33 g in [6]; “Dose-dependent effect” with GISTT1 [10]; 0% in series [12]; 3.4% in series [18]. In addition, the Activity in series [19] is 0.2%. The total exposure AUC(0-inf) in series [2] is 901 ng·h/mL. The half-life in series [4] is 10.4 h; in series [17], 4.9 h. Also, the Tmax in series [5] worked out at 1.8 min. For the same compound, the pEC50 was 5.74 in [7], 7.47 in [13] and less than 6.00 in [15]. Moreover, the inhibition result (in series [8]; in series [16]; with Mus musculus [20]) was “Active” throughout. Moreover, the Drug uptake result in [9] is on record as “Not Active”. For the same compound, in series [11], the pIC50 was less than 5.00. The compound further showed a bioavailability in [14] of 27.5%. Besides, in the series with Mus musculus [21], the inhibition entry was “inactive”.
